Assay outcomes: PubChem, several laboratories
PTPN22 inh 2 = inhibitors of human LYP (PTPN22) phosphatase; inhibition, % at 2 µM; hit rate 0.21% among 96,000; recombinant LYP catalytic domain, DiFMUP fluorescence;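 active = inhibition at 2 µM at or above a set limit, the screen mean plus 3 SD, cut at about 24% in these data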
FAK inh = FAK (human) kinase inhibition; inhibition, %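 (tested at 7 µM)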; biochemical FAK kinase activity assay; hit rate 0.84% among 97,000; AID 727
EphB4 ephrin blk = antagonists of human EphB4-ephrin-B2 interaction | P54760 | EphB4 LBD / TNYL-RAW-Alexa532 peptide, fluorescence polarization | inhibition, % at 7 µM | hit rate 0.15% among 97,000;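 active = inhibition above the screen-wide mean inhibition plus 3 SD, cut at about 15% in these data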
Rev-RRE block = inhibitors of HIV-1 Rev-RRE RNA interaction; P05866; Rev peptide-RRE RNA binding, FRET; inhibition, % at 8 µM; hit rate 0.79% among 97,000; AID 704;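 active = inhibition above the screen-wide mean plus 3 SD, cut at about 35% in these data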
Target sequence (P05866 whole entry, looked up): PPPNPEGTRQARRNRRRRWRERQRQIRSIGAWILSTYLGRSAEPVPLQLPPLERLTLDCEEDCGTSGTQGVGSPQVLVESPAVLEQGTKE
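Test system: labelled RRE RNA duplex and labelled Rev peptide. Times: 5 min compound–RNA preincubation, then 15 min with peptide, 25 °C. Doses: single-dose 8 µM. Measured by: FRET, excitation 480 nm, emission 540 nm donor and 671 nm acceptor. Measure: % inhibition of FRET ratio versus controls.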
LYP act = activators of human LYP (PTPN22) phosphatase; AID 697; Q9Y2R2; hit rate 0.11% among 96,000; activation, % at 2 µM; recombinant LYP, DiFMUP fluorescence; 0 = plate median, 100 = signal doubled;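 active = activation at 2 µM above a set limit, the mean plus 5 SD, cut at about 37% in these data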
PTPN22 act conf = confirmation of human LYP phosphatase activators | shares compounds with LYP act | Recombinant LYP, DIFMUP fluorescence, activation; zero set by plate's median compound well | activation, % at 2 µM | 100 tested, under 10 active; call rule not given here
FAK inh confirm = confirmation of human focal adhesion kinase (FAK) inhibitors | shares compounds with FAK inh | FAK kinase biochemical inhibition assay | inhibition, % at 7 µM | hit rate 28% among 750 | AID 794
Numbers stand for hits; 0 = inactive; [ ] = remark or other dose. Rows were chosen to be rich in hits. Some 1.9% of all compounds tested hit in one or more screens of this group. Cut-off read from the data, not from the text of the source, unless noted: active = inhibition above about 19%; inactive = the rest.

SMILES	PTPN22 inh 2	FAK inh	EphB4 ephrin blk	Rev-RRE block	LYP act	others
CCN1CCN(c2nc3c(c(=O)[nH]2)CCCC3)CC1	0	0	0	0	0
CC1(C)COC(Nc2ccc(Cl)cc2)=N1	0	0	0	0	0
O=c1[nH]c(=O)n(Cc2ccco2)c(O)c1C=NCc1cccs1	0	0	0	0	0
CCN(CC)c1ccc(N=Cc2c(O)n(-c3cc(OC)ccc3OC)c(=O)[nH]c2=O)cc1	0	0	0	64	0
Cc1ccc(N2C(=O)/C(=C/c3ccc(CN(CCC#N)S(C)(=O)=O)o3)C(=O)NC2=S)cc1C	0	0	0	0	0
Cc1cc(OC(=O)c2ccco2)c2c3c(c(=O)oc2c1)CCCC3	0	0	15	0	0
CC1CCN(S(=O)(=O)c2ccc(NN=C(C#N)C#N)cc2)CC1	26	0	0	0	0
O=C1NC(=O)C(=Cc2cn(CCOc3ccc4c(c3)OCO4)c3ccccc23)C(=O)N1	26	0	0	44	0
OC(c1ccccc1)(c1ccccc1)C1CCCN1 (centres undefined)	0	0	0	0	0
CC(C)CCC1(CN2CCCC2=O)C(=O)NC(=O)NC1=O	0	0	0	0	39	PTPN22 act conf=0
C/C(=C\c1ccc(N(C)C)cc1)[N+](=O)[O-]	0	0	0	73	0
O=C1NC(=S)N(c2ccc(Cl)cc2)C(=O)/C1=C/N1CCN(C(=O)c2ccco2)CC1	0	0	0	41	0
CN1C(=O)/C(=C\c2ccc(N3CCCCC3)o2)C(=O)NC1=S	0	0	0	128[fluorescence artefact?]	0
COc1nc(NC(C)C)nc(NC(C)C)n1	0	0	0	0	0
COCCNC(=O)c1c(N)n(CCC(C)C)c2nc3ccccc3nc12	0	26	0	0	0	FAK inh confirm=0
O=C(c1ccco1)c1cn(Cc2ccc(Cl)cc2)c2ccccc12	0	0	0	0	0
CCC1(c2ccccc2)C(=O)N(COC)C(=O)N(COC)C1=O	0	0	0	0	0
COc1ccc(Cn2c(N)c(C(=O)NCc3ccco3)c3nc4ccccc4nc32)cc1OC	0	34	0	0	0	FAK inh confirm=0
Cc1sc2nc(COC(=O)Cc3ccccc3)[nH]c(=O)c2c1C	0	0	0	0	0
COc1ccc(P2(=O)Nc3ccccc3N2)cc1	0	40	0	61	0	FAK inh confirm=0
CCOC(=O)c1ccc(NC(=O)c2c(O)[nH]c(=O)[nH]c2=O)cc1	0	0	0	140[fluorescence artefact?]	0
O=C1C(=O)c2ccccc2-c2ccccc21	0	59	0	0	0	FAK inh confirm=59
O/N=C/c1c[nH]c2ccccc12	0	38	0	0	0	FAK inh confirm=0
Nc1c(C(=O)NC2CCCC2)c2nc3ccccc3nc2n1CC1CCCO1 (centres undefined)	0	36	0	0	0	FAK inh confirm=0
COc1ccc2c(c1)c(C(=O)O)c(C)n2CC(C)C	0	0	0	0	0
SMILES	PTPN22 inh 2	FAK inh	EphB4 ephrin blk	Rev-RRE block	LYP act	others
COc1cc(/C=C2\C(=O)NC(=O)N(c3ccccc3)C2=O)cc(OC)c1O	0	0	0	59	0
Cc1cc(/C=C2/C(=O)NC(=O)N(c3ccccc3)C2=O)c(C)n1-c1ccc(F)cc1	0	0	0	0	0
CC(=O)C1C2c3ccccc3OC1(C)N=c1s/c(=C/c3cn(C)nc3C)c(=O)n12 (centres undefined)	0	0	0	0	0
COc1ccc(-n2c(=O)[nH]c3ccccc3c2=O)cc1	0	0	0	0	0
Cc1nn(Cc2ccccc2)c(C)c1C(=O)OCC(=O)Nc1ccccc1SCC#N	0	0	0	61	0
CN(C)c1ccc(C(=O)c2ccc(N(C)C)cc2)cc1	0	0	0	0	0
CCCCn1c(C)c(C(=O)O)c2cc(OC)ccc21	0	32	0	0	0	FAK inh confirm=0
CC(C)CNC(=O)c1c(N)n(Cc2ccc3c(c2)OCO3)c2nc3ccccc3nc12	0	31	0	0	0	FAK inh confirm=0
N#Cc1c(/N=C/c2c(O)n(Cc3ccco3)c(=O)[nH]c2=O)sc2c1CCCC2	0	0	0	40	0
CCOC(=O)C(O)(c1cn(C)c2ccccc12)C(F)(F)F (centres undefined)	0	0	0	0	0
CCCCCCCC(=O)NC(Oc1ccccc1[N+](=O)[O-])C(Cl)(Cl)Cl (centres undefined)	0	0	0	0	0
C=CCN(CC=C)Cc1c[nH]c2ccccc12	0	0	0	0	0
CC(C)N(CC(O)c1cccc([N+](=O)[O-])c1)C(C)C (centres undefined)	0	0	0	0	0
Cc1ccccc1-n1c(-c2ccco2)nc2ccccc2c1=O	0	0	0	0	0
COc1ccc(N2C(=O)NC(=O)C(CCc3ccncc3)(CCc3ccncc3)C2=O)cc1	0	0	0	0	0
c1ccc2c(NC3=NCCS3)cccc2c1	0	0	0	0	0
Cc1cc(OCC(=O)O)c2c3c(c(=O)oc2c1)CCCC3	0	0	0	0	0
CN1C(=O)/C(=C/c2ccc(N3CCCCCC3)o2)C(=O)NC1=S	0	0	0	126[fluorescence artefact?]	0
CN1/C(=C\C=C\C2=[N+](C)c3ccc4ccccc4c3C2(C)C)C(C)(C)c2ccccc21	33	0	0	0	0
Cc1nc2c(=O)n(C)c(=O)nc-2n(C)n1	32	68	0	0	0
CCOC(=O)C(=O)NC1CCSC1=O (centres undefined)	0	0	0	0	0
Cc1cc(C)n(CCOC(=O)C2C(C=C(Cl)Cl)C2(C)C)n1 (centres undefined)	0	0	0	0	0
CC(C)CCn1c(N)c(C(=O)NCc2cccs2)c2nc3ccccc3nc21	0	23	0	0	0	FAK inh confirm=0
CC(C)CCNC(=O)c1c(N)n(Cc2ccc3c(c2)OCO3)c2nc3ccccc3nc12	0	0	0	0	0
CCCC1COC(Cn2cncn2)(c2ccc(Cl)cc2Cl)O1 (centres undefined)	62	0	0	0	0
